Reference: ChEMBL document CHEMBL5724801, “EUbOPEN Chemogenomics Library - Multiplex” (2024)
“And” between values parts separate entries of the source, which are not always exact repeats. Equal entries are not always repeated.

Tested on: U2OS
Assay: Multiplex assay against U2OS
Assay type: toxicity, cell-based
Details: human
Procedure, shortened: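 Per cents of healthy-nucleus cells form the tubulin, mitochondrial-mass and membrane-permeability phenotype values. Live cells were stained at seeding with Hoechst33342, BioTracker Green Microtubule Cytoskeleton Dye, MitoTracker Red and Annexin V Alexa Fluor 680. After compound addition they were imaged on a CQ1 microscope at 37°C and 5% CO2, and CellPathfinder machine-learning gating split them into Hoechst high-intensity objects or normal cells, normal cells into healthy, pyknosed or fragmented nuclei, and pyknosed cells into mitotic or apoptotic.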

[1] = 12 h, 1 µM, compound concentration 1 uM
[2] = 12 h, 10 µM, compound concentration 10 uM
[3] = 24 h, 1 µM, compound concentration 1 uM
[4] = 24 h, 10 µM, compound concentration 10 uM
[5] = 48 h, 1 µM, compound concentration 1 uM
[6] = 48 h, 10 µM, compound concentration 10 uM

For `O=c1nc2[nH]c3ccccc3nc-2c(=O)[nH]1` [ALLOXAZINE], the “Population Apoptotic (%)” value [1] was 70% and 75%, the “Population Fragmented Nuclei (%)” value [1] was 25% and 15% and the “Population Healthy Nuclei (%)” value [1] was 61% and 74%. For the same compound, the “Population Hoechst High Intensity Objects (%)” value [1] was 2%, the “Population Membrane Permeable-Phenotype (%)” value [1] was 5% and the “Population Mitochondria Different-Phenotype (%)” value [1] was 0% and 5%. For the same compound, the “Population Mitotic Cells (%)” value [1] was 29% and 25%, the “Population Normal (%)” value [1] was 97% and the “Population Pyknosed Nuclei (%)” value [1] was 12% and 10%. For the same compound, the “Population Tubulin-Different-Phenotype (%)” value [1] was 3%, the “Total Cell Count” value [1] was 195 and 122 and the “Population Apoptotic (%)” value [2] was 86% and 88%. For the same compound, the “Population Fragmented Nuclei (%)” value [2] was 33% and 13%, the “Population Healthy Nuclei (%)” value [2] was 59% and 78% and the “Population Hoechst High Intensity Objects (%)” value [2] was 0% and 1%. For the same compound, the “Population Membrane Permeable-Phenotype (%)” value [2] was 7%, the “Population Mitochondria Different-Phenotype (%)” value [2] was 0% and 5% and the “Population Mitotic Cells (%)” value [2] was 13% and 11%. For the same compound, the “Population Normal (%)” value [2] was 99% and 98%, the “Population Pyknosed Nuclei (%)” value [2] was 7% and the “Population Tubulin-Different-Phenotype (%)” value [2] was 1% and 3%. For the same compound, the “Total Cell Count” value [2] was 212 and 119, the “Population Apoptotic (%)” value [3] was 73% and 57% and the “Population Fragmented Nuclei (%)” value [3] was 24% and 16%. The “Population Healthy Nuclei (%)” value [3] was 66% and 74%, the “Population Hoechst High Intensity Objects (%)” value [3] was 1% and 2% and the “Population Membrane Permeable-Phenotype (%)” value [3] was 4% and 5%. The “Population Mitochondria Different-Phenotype (%)” value [3] was 1% and 5%, the “Population Mitotic Cells (%)” value [3] was 26% and 42% and the “Population Normal (%)” value [3] was 98% and 97%. For the same compound, the “Population Pyknosed Nuclei (%)” value [3] was 8% and 9%, the “Population Tubulin-Different-Phenotype (%)” value [3] was 2% and the “Total Cell Count” value [3] was 261 and 146. The “Population Apoptotic (%)” value [4] was 78% and 75%, the “Population Fragmented Nuclei (%)” value [4] was 30% and 16% and the “Population Healthy Nuclei (%)” value [4] was 61% and 80%. The “Population Hoechst High Intensity Objects (%)” value [4] was 0% and 2%, the “Population Membrane Permeable-Phenotype (%)” value [4] was 8% and 5% and the “Population Mitochondria Different-Phenotype (%)” value [4] was 2% and 4%. For the same compound, the “Population Mitotic Cells (%)” value [4] was 21% and 25%, the “Population Normal (%)” value [4] was 99% and 97% and the “Population Pyknosed Nuclei (%)” value [4] was 8% and 2%. For the same compound, the “Population Tubulin-Different-Phenotype (%)” value [4] was 2% and 3%, the “Total Cell Count” value [4] was 237 and 148 and the “Population Apoptotic (%)” value [5] was 84% and 76%. The “Population Fragmented Nuclei (%)” value [5] was 19% and 18%, the “Population Healthy Nuclei (%)” value [5] was 71% and 72% and the “Population Hoechst High Intensity Objects (%)” value [5] was 1% and 6%. For the same compound, the “Population Membrane Permeable-Phenotype (%)” value [5] was 1% and 4%, the “Population Mitochondria Different-Phenotype (%)” value [5] was 1% and 2% and the “Population Mitotic Cells (%)” value [5] was 15% and 23%. For the same compound, the “Population Normal (%)” value [5] was 98% and 93%, the “Population Pyknosed Nuclei (%)” value [5] was 9% and 8% and the “Population Tubulin-Different-Phenotype (%)” value [5] was 1% and 2%. The “Total Cell Count” value [5] was 362 and 207, the “Population Apoptotic (%)” value [6] was 90% and 76% and the “Population Fragmented Nuclei (%)” value [6] was 26% and 12%. For the same compound, the “Population Healthy Nuclei (%)” value [6] was 66% and 79%, the “Population Hoechst High Intensity Objects (%)” value [6] was 1% and the “Population Membrane Permeable-Phenotype (%)” value [6] was 5% and 3%. For the same compound, the “Population Mitochondria Different-Phenotype (%)” value [6] was 1%, the “Population Mitotic Cells (%)” value [6] was 9% and 23% and the “Population Normal (%)” value [6] was 98%. The “Population Pyknosed Nuclei (%)” value [6] was 6% and 8%, the “Population Tubulin-Different-Phenotype (%)” value [6] was 2% and the “Total Cell Count” value [6] was 321 and 210.
`CC(C)(c1ccc(O)cc1)c1ccc(O)cc1` [BISPHENOL A] was tested, and the “Population Apoptotic (%)” value [1] was 38.24% and 39.39%, the “Population Fragmented Nuclei (%)” value [1] was 2.9% and 4.3% and the “Population Healthy Nuclei (%)” value [1] was 88.13% and 77.96%. The “Population Hoechst High Intensity Objects (%)” value [1] was 0%, the “Population Membrane Permeable-Phenotype (%)” value [1] was 0.3% and 2.76% and the “Population Mitochondria Different-Phenotype (%)” value [1] was 0.3% and 6.21%. For the same compound, the “Population Mitotic Cells (%)” value [1] was 61.76% and 60.61%, the “Population Normal (%)” value [1] was 100% and the “Population Pyknosed Nuclei (%)” value [1] was 8.97% and 17.74%. The “Population Tubulin-Different-Phenotype (%)” value [1] was 0.9% and 0.69%, the “Total Cell Count” value [1] was 379 and 186 and the “Population Apoptotic (%)” value [2] was 50% and 47.62%. For the same compound, the “Population Fragmented Nuclei (%)” value [2] was 2.17% and 6.45%, the “Population Healthy Nuclei (%)” value [2] was 87.31% and 80% and the “Population Hoechst High Intensity Objects (%)” value [2] was 0%. The “Population Membrane Permeable-Phenotype (%)” value [2] was 0.71% and 4.03%, the “Population Mitochondria Different-Phenotype (%)” value [2] was 0.35% and 6.45% and the “Population Mitotic Cells (%)” value [2] was 50% and 52.38%. For the same compound, the “Population Normal (%)” value [2] was 100%, the “Population Pyknosed Nuclei (%)” value [2] was 10.53% and 13.55% and the “Population Tubulin-Different-Phenotype (%)” value [2] was 1.42% and 0%. For the same compound, the “Total Cell Count” value [2] was 323 and 155, the “Population Apoptotic (%)” value [3] was 49.02% and 57.14% and the “Population Fragmented Nuclei (%)” value [3] was 2% and 2.2%. The “Population Healthy Nuclei (%)” value [3] was 87.82% and 85.46%, the “Population Hoechst High Intensity Objects (%)” value [3] was 0% and the “Population Membrane Permeable-Phenotype (%)” value [3] was 1.59% and 3.61%. The “Population Mitochondria Different-Phenotype (%)” value [3] was 0% and 5.67%, the “Population Mitotic Cells (%)” value [3] was 50.98% and 42.86% and the “Population Normal (%)” value [3] was 100%. For the same compound, the “Population Pyknosed Nuclei (%)” value [3] was 10.18% and 12.33%, the “Population Tubulin-Different-Phenotype (%)” value [3] was 0.68% and 0% and the “Total Cell Count” value [3] was 501 and 227. For the same compound, the “Population Apoptotic (%)” value [4] was 38.3% and 22.58%, the “Population Fragmented Nuclei (%)” value [4] was 2.34% and 3.03% and the “Population Healthy Nuclei (%)” value [4] was 86.68% and 81.31%. For the same compound, the “Population Hoechst High Intensity Objects (%)” value [4] was 0%, the “Population Membrane Permeable-Phenotype (%)” value [4] was 0.54% and 5.59% and the “Population Mitochondria Different-Phenotype (%)” value [4] was 0.81% and 6.21%. The “Population Mitotic Cells (%)” value [4] was 61.7% and 77.42%, the “Population Normal (%)” value [4] was 100% and the “Population Pyknosed Nuclei (%)” value [4] was 10.98% and 15.66%. The “Population Tubulin-Different-Phenotype (%)” value [4] was 0.54% and 0.62%, the “Total Cell Count” value [4] was 428 and 198 and the “Population Apoptotic (%)” value [5] was 38.64% and 58.54%. For the same compound, the “Population Fragmented Nuclei (%)” value [5] was 3.22% and 4.97%, the “Population Healthy Nuclei (%)” value [5] was 87.66% and 84.29% and the “Population Hoechst High Intensity Objects (%)” value [5] was 0%. The “Population Membrane Permeable-Phenotype (%)” value [5] was 0.36% and 2.17%, the “Population Mitochondria Different-Phenotype (%)” value [5] was 0.24% and 4.66% and the “Population Mitotic Cells (%)” value [5] was 61.36% and 41.46%. The “Population Normal (%)” value [5] was 100%, the “Population Pyknosed Nuclei (%)” value [5] was 9.13% and 10.73% and the “Population Tubulin-Different-Phenotype (%)” value [5] was 0.47% and 0%. The “Total Cell Count” value [5] was 964 and 382, the “Population Apoptotic (%)” value [6] was 36.49% and 60% and the “Population Fragmented Nuclei (%)” value [6] was 2.4% and 2.31%. The “Population Healthy Nuclei (%)” value [6] was 88.73% and 86.13%, the “Population Hoechst High Intensity Objects (%)” value [6] was 0% and the “Population Membrane Permeable-Phenotype (%)” value [6] was 1.22% and 3.02%. The “Population Mitochondria Different-Phenotype (%)” value [6] was 0.27% and 2.68%, the “Population Mitotic Cells (%)” value [6] was 63.51% and 40% and the “Population Normal (%)” value [6] was 100%. The “Population Pyknosed Nuclei (%)” value [6] was 8.87% and 11.56%, the “Population Tubulin-Different-Phenotype (%)” value [6] was 0.68% and 1.34% and the “Total Cell Count” value [6] was 834 and 346.
